Data: publication PMC10685803 (RSC Chemical Biology, 2023)
In brackets after ≈: the same amount, converted by molar mass. One block for each molecule: values may come before it.

B1: DAXX Helical Bundle domain (DHB_(DAXX), residues 55-144 hDAXX) (domain or fragment, human, UniProt Q9UER7 55-144, looked up)
chain: GKKCYKLENEKLFEEFLELCKMQTADHPEVVPFLYNRQQRAHSLFLASAEFCNILSRVLSRARSRPAKLYVYINELCTVLKAHSAKKKLN
B2: DAXX Interacting Domain of ATRX (DID_(ATRX), residues 1190-1325 hATRX) (domain or fragment, human, UniProt P46100 1190-1325, looked up)
chain: RTSTKRKQADITSSSSSDIEDDDQNSIGEGSSDEQKIKPVTENLVLSSHTGFCQSSGDEALSKSVPVTVDDDDDDNDPENRIAKKMLLEEIKANLSSDEDGSSDDEPEEGKKRTGKQNEENPGDEEAKNQVNSESD

What was measured:
[1] = test system: HCT116 cells; assay: Lactate dehydrogenase; assay type: cell-based; details: chloroalkane versions, 2% serum, 4 and 24 h
Outline: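 HCT116 cells were seeded at 5000 per well in DMEM/10% FCS for 24 h, then switched to medium with 2% FCS. They were given titrated peptide (up to 50 μM; 1% v/v DMSO final) for 4 or 24 h, with 1% DMSO-only controls. Released LDH was measured by colorimetric kit and normalised to 0.1% Triton X-100 lysis. Mean of three independent measurements ± 1 SD.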

[2] = Solubility limit of stitched peptides; assay type: physicochemical; details: peptides synthesized with an N-terminal FAM moiety; method not described
[3] = molecular target: T1, DHBDAXX (residues 55-144 hDAXX) (Homo sapiens, UniProt Q9UER7); assay: Fluorescence polarisation saturation binding of FAM-labelled peptide to DHBDAXX; details: fluorescence anisotropy Kd
T1 sequence (Q9UER7 55-144): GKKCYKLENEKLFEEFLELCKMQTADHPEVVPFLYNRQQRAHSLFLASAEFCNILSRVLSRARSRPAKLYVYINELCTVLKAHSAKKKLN

[4] = molecular target: B1; assay: ITC
[5] = molecular target: B2; assay: ITC
[6] = molecular target: B2; assay: fluorescence polarisation
[7] = molecular target: T1, DHBDAXX (residues 55-144 hDAXX); assay: Isothermal titration calorimetry; assay type: binding; details: ITC, 25 °C, ATRX fragments (Table 1), no unit in table
[8] = molecular target: T1, DHBDAXX (residues 55-144 hDAXX); details: read-out: Kd (competitive binding affinity); competitive displacement of FAM-SPEP7 from DHBDAXX

Molecule: CC[C@H](C)[C@@H]1NC(=O)[C@H](CCC(=O)O)NC(=O)[C@H](C)NC(=O)[C@H](CC(C)C)NC(=O)[C@H](CC(C)C)NC(=O)C2(CCCC=CCCCCCC[C@@](C)(C(=O)N[C@@H](CC(N)=O)C(=O)N[C@@H](CC(C)C)C(=O)N[C@@H](CO)C(N)=O)NC(=O)[C@H](CCCCN)NC1=O)CCCC=CCCC[C@](C)(NC(=O)[C@H](CCCNC(=N)N)NC(=O)[C@H](CC(N)=O)NC(=O)[C@H](CCC(=O)O)NC(=O)[C@@H]1CCCN1C(=O)[C@H](CC(=O)O)NC(=O)[C@H](CC(N)=O)NC(=O)[C@@H](N)CC(=O)O)C(=O)N[C@@H](C)C(=O)N[C@@H](CCCCN)C(=O)N[C@@H](CCCCN)C(=O)N2 (some centres unmarked) [STPEP2]
cellular toxicity (LDH release) [1]: no significant cellular toxicity | solubility limit [2]: 11 µM (≈ 28.9 µg/mL)

Molecule: CC[C@H](C)[C@@H]1NC(=O)[C@H](CCC(=O)O)NC(=O)[C@H](C)NC(=O)[C@H](CC(C)C)NC(=O)[C@H](CC(C)C)NC(=O)[C@H](C)NC(=O)C2(CCCC=CCCCCCC[C@@](C)(C(=O)N[C@@H](C)C(=O)N[C@@H](CC(N)=O)C(=O)N[C@@H](CC(C)C)C(=O)N[C@@H](CO)C(N)=O)NC1=O)CCCC=CCCC[C@](C)(NC(=O)[C@H](CC(N)=O)NC(=O)[C@H](CCC(=O)O)NC(=O)[C@@H]1CCCN1C(=O)[C@@H](N)CC(N)=O)C(=O)N[C@@H]([C@@H](C)CC)C(=O)N[C@@H](C)C(=O)N[C@@H](CCCCN)C(=O)N2 (some centres unmarked) [STPEP7]
cellular toxicity (LDH release) [1]: no significant cellular toxicity | solubility limit [2]: 49 µM (≈ 110 µg/mL) | fold decrease in binding compared to FAM-SPEP7 [3]: ~7 fold

Molecule: B1
Kd [5]: 80 nM | Kd [6]: 193 nM

Molecule: DNDPENRIAKKMLLEEIKANLS (peptide, UniProt P46100 1264-1285, looked up) [PEP_(ATRX), peptide fragment of ATRX (1264–1285)]
dH [4]: -13.3 kcal/mol

Molecule: B2
dH [4]: -11.7 kcal/mol

More lines, now with the values ahead:

dH [4]: -11.9 kcal/mol
Molecule: PENRIAKKMLLEEIKANLSSDEDG (peptide, UniProt P46100 1267-1290, looked up) [ATRX (1267–1290) peptide]

dH [4]: -9.3 kcal/mol
Molecule: PENRIAKKMLLEEIKANL (peptide, UniProt P46100 1267-1284, looked up) [ATRX (1267–1284) peptide]

dH [4]: -10.6 kcal/mol
Molecule: PVTVDDDDDDNDPENRIAKKMLLEEIKANL (peptide, UniProt P46100 1255-1284, looked up) [ATRX (1255–1284) peptide]

dH [4]: -13.3 kcal/mol
Molecule: NDPENRIAKKMLLEEIKANLSSDEDG (peptide, UniProt P46100 1265-1290, looked up) [ATRX (1265–1290) peptide]

dH [4]: -13.8 kcal/mol
Molecule: DDDDNDPENRIAKKMLLEEIKANLSSDEDG (peptide, UniProt P46100 1261-1290, looked up) [ATRX (1261–1290) peptide]

dH [4]: -13.4 kcal/mol
Molecule: DDNDPENRIAKKMLLEEIKANLSSDEDG (peptide, UniProt P46100 1263-1290, looked up) [ATRX (1263–1290) peptide]

dH [4]: -12.2 kcal/mol
Molecule: PVTVDDDDDDNDPENRIAKKMLLEEIKANLSSDED (peptide, UniProt P46100 1255-1289, looked up) [ATRX (1255–1289) peptide]

ΔG [7]: −9.69 | −TΔS [7]: 2.06 | ΔH ([7]; error in parentheses): −11.7 (0.10) | Kd [8]: 193 nM
B3: DIDATRX: DAXX Interacting Domain of ATRX, residues 1190–1325 hATRX, recombinant (protein)
chain: RTSTKRKQADITSSSSSDIEDDDQNSIGEGSSDEQKIKPVTENLVLSSHTGFCQSSGDEALSKSVPVTVDDDDDDNDPENRIAKKMLLEEIKANLSSDEDGSSDDEPEEGKKRTGKQNEENPGDEEAKNQVNSESD
modifications: left off: His6, N-terminal, state not stated
